The source made the active and inactive calls. The rule behind the calls is not given here.
Experiments:
Plasma [1] = experiment: Antioxidant activity in human plasma assessed as inhibition of H2O2-induced lipid peroxidation at 10 uM after 30 mins by TBARS assay relative to control; type: functional, cell-free
In short: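 Fresh plasma from medication-free donors was incubated for 30 min at 37 °C with compound (0.1–100 μM) plus 2 mM H2O2. Lipid peroxidation was quantified as TBARS. Data are from 5–9 independent experiments, as mean ± SD.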

Plasma [2] = experiment: Antioxidant activity in human plasma assessed as inhibition of H2O2/Fe2+-induced lipid peroxidation at 10 uM after 30 mins by TBARS assay relative to control; type: functional, cell-free
In short: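 Human donor plasma was incubated for 30 min at 37 °C with compound at 10 μM plus 4.7 mM H2O2, 3.8 mM […] and 2.5 mM EDTA. Peroxidation was read as TBARS concentration.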

A549 = experiment: Cytotoxicity against human A549 cells at 10 to 100 uM by MTT assay; type: cell-based; conditions: a549, 100 µM
In short: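 A549 human lung adenocarcinoma cells were kept in DMEM with 10% FBS, 1% penicillin/streptomycin and 2 mM L-glutamine, at 37 °C under 5% CO2. Viability was measured by MTT assay after exposure to 10–100 μM.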

[3] = Cytotoxicity against human DeFew cells at 10 to 100 uM by MTT assay; type: cell-based
In short: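 DeFew human B-lymphoma cells were maintained in RPMI 1640 with 10% FBS, 1% penicillin/streptomycin and 2 mM L-glutamine, in humidified 5% CO2 at 37 °C. Cells were exposed to 10–100 μM, and viability was read by MTT.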

Escherichia coli [4] = experiment: Antimicrobial activity against Escherichia coli DSM 8579 assessed as growth inhibition at 10 ug per disc after 24 to 48 hrs (reference value: 0 millimeter); type: functional; conditions: read-out: DIZ
Bacillus cereus [5] = experiment: Antimicrobial activity against Bacillus cereus DSM 4384 assessed as growth inhibition at 10 ug per disc after 24 to 48 hrs (reference value: 0 millimeter); type: functional; conditions: read-out: DIZ
Bacillus cereus [6] = experiment: Antimicrobial activity against Bacillus cereus DSM 4313 assessed as growth inhibition at 10 ug per disc after 24 to 48 hrs (reference value: 0 millimeter); type: functional; conditions: read-out: DIZ
Pseudomonas aeruginosa [7] = experiment: Antimicrobial activity against Pseudomonas aeruginosa DSM 50071 assessed as growth inhibition at 10 ug per disc after 24 to 48 hrs (reference value: 0 millimeter); type: functional; conditions: read-out: DIZ
Staphylococcus aureus [8] = experiment: Antimicrobial activity against Staphylococcus aureus DSM 25923 assessed as growth inhibition at 10 ug per disc after 24 to 48 hrs (reference value: 0 millimeter); type: functional; conditions: read-out: DIZ
Escherichia coli [9] = experiment: Antimicrobial activity against Escherichia coli DSM 8579 assessed as growth inhibition at 20 ug per disc after 24 to 48 hrs (reference value: 0 millimeter); type: functional; conditions: read-out: DIZ
Bacillus cereus [10] = experiment: Antimicrobial activity against Bacillus cereus DSM 4384 assessed as growth inhibition at 20 ug per disc after 24 to 48 hrs (reference value: 0 millimeter); type: functional; conditions: read-out: DIZ
Bacillus cereus [11] = experiment: Antimicrobial activity against Bacillus cereus DSM 4313 assessed as growth inhibition at 20 ug per disc after 24 to 48 hrs (reference value: 0 millimeter); type: functional; conditions: read-out: DIZ
Pseudomonas aeruginosa [12] = experiment: Antimicrobial activity against Pseudomonas aeruginosa DSM 50071 assessed as growth inhibition at 20 ug per disc after 24 to 48 hrs (reference value: 0 millimeter); type: functional; conditions: read-out: DIZ
Staphylococcus aureus [13] = experiment: Antimicrobial activity against Staphylococcus aureus DSM 25923 assessed as growth inhibition at 20 ug per disc after 24 to 48 hrs (reference value: 0 millimeter); type: functional; conditions: read-out: DIZ
Bacillus cereus [14] = experiment: Antimicrobial activity against Bacillus cereus DSM 4384 assessed as growth inhibition at 40 ug per disc after 24 to 48 hrs (reference value: 0 millimeter); type: functional; conditions: read-out: DIZ
Escherichia coli [15] = experiment: Antimicrobial activity against Escherichia coli DSM 8579 assessed as growth inhibition at 40 ug per disc after 24 to 48 hrs (reference value: 0 millimeter); type: functional; conditions: read-out: DIZ
Bacillus cereus [16] = experiment: Antimicrobial activity against Bacillus cereus DSM 4313 assessed as growth inhibition at 40 ug per disc after 24 to 48 hrs (reference value: 0 millimeter); type: functional; conditions: read-out: DIZ
Pseudomonas aeruginosa [17] = experiment: Antimicrobial activity against Pseudomonas aeruginosa DSM 50071 assessed as growth inhibition at 40 ug per disc after 24 to 48 hrs (reference value: 0 millimeter); type: functional; conditions: read-out: DIZ
Staphylococcus aureus [18] = experiment: Antimicrobial activity against Staphylococcus aureus DSM 25923 assessed as growth inhibition at 40 ug per disc after 24 to 48 hrs (reference value: 0 millimeter); type: functional; conditions: read-out: DIZ
Bacillus cereus [19] = experiment: Antimicrobial activity against Bacillus cereus DSM 4313 assessed per disc after 24 hrs by resazurin dye-based microtiter-plate assay; type: functional
In short: (§1)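 Resazurin microtiter-plate broth dilution. Samples in DMSO were twofold serially diluted in Mueller-Hinton broth with isosensitized broth and resazurin indicator. Bacteria were added to about 5 × 10^5 cfu/mL. Ciprofloxacin served as positive control and DMSO as negative control. Plates were run in triplicate at 37 °C for 24 h. MIC is the lowest concentration […].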

Bacillus cereus [20] = experiment: Antimicrobial activity against Bacillus cereus DSM 4384 assessed per disc after 24 hrs by resazurin dye-based microtiter-plate assay; type: functional; in short: as §1
Escherichia coli [21] = experiment: Antimicrobial activity against Escherichia coli DSM 8579 assessed per disc after 24 hrs by resazurin dye-based microtiter-plate assay; type: functional; in short: as §1
Pseudomonas aeruginosa [22] = experiment: Antimicrobial activity against Pseudomonas aeruginosa DSM 50071 assessed per disc after 24 hrs by resazurin dye-based microtiter-plate assay; type: functional; in short: as §1
Staphylococcus aureus [23] = experiment: Antimicrobial activity against Staphylococcus aureus DSM 25923 assessed per disc after 24 hrs by resazurin dye-based microtiter-plate assay; type: functional; in short: as §1

| SMILES | inhibition (Plasma [1]) | inhibition (Plasma [2]) | Activity (A549) | Activity [3] | zone of inhibition at 40 µg/disc (Bacillus cereus [14]) [mm] | zone of inhibition at 40 µg/disc (Escherichia coli [15]) [mm] | zone of inhibition at 40 µg/disc (Bacillus cereus [16]) [mm] | zone of inhibition at 40 µg/disc (Pseudomonas aeruginosa [17]) [mm] | zone of inhibition at 40 µg/disc (Staphylococcus aureus [18]) [mm] | also measured |
| --- | --- | --- | --- | --- | --- | --- | --- | --- | --- | --- |
| C[C@@H]1O[C@@H](Oc2c(-c3ccc(O)cc3)oc3cc(O)cc(O)c3c2=O)[C@H](O)[C@H](O)[C@H]1OC(=O)/C=C/c1ccc(O)cc1 | 31.8% | 39.7% | Non-Toxic | Non-Toxic | 9.67 | 8.66 | 5.33 | 9.67 | 10.7 | zone of inhibition at 10 µg/disc (Escherichia coli [4]): 3 mm; zone of inhibition at 10 µg/disc (Bacillus cereus [5]): 5 mm; zone of inhibition at 10 µg/disc (Bacillus cereus [6]): 2.33 mm; zone of inhibition at 10 µg/disc (Pseudomonas aeruginosa [7]): 0 mm; zone of inhibition at 10 µg/disc (Staphylococcus aureus [8]): 5 mm; zone of inhibition at 20 µg/disc (Escherichia coli [9]): 4.33 mm; zone of inhibition at 20 µg/disc (Bacillus cereus [10]): 5 mm; zone of inhibition at 20 µg/disc (Bacillus cereus [11]): 3.33 mm; zone of inhibition at 20 µg/disc (Pseudomonas aeruginosa [12]): 0 mm; zone of inhibition at 20 µg/disc (Staphylococcus aureus [13]): 6.67 mm |
| C[C@@H]1O[C@@H](Oc2c(-c3cc(O)c(O)c(O)c3)oc3cc(O)cc(O)c3c2=O)[C@H](O)[C@H](O)[C@H]1O | 44.4% | 34.1% | Non-Toxic | Non-Toxic | 0 | 9.67 | 0 | 5 | 6.33 | – |
| COC(=O)CC(O)(CC(=O)O)C(=O)O (stereo not drawn) | inactive | inactive | Non-Toxic | Non-Toxic | 0 | 10 | 5.67 | 0 | 10.7 | – |
| COc1cc(/C=C/C(=O)CC(=O)/C=C/c2ccc(O)c(OC)c2)ccc1O | 21.1% | 22.9% | – | – | – | – | – | – | – | – |
| O=C(/C=C/c1ccc(O)c(O)c1)O[C@@H]1C[C@](O)(C(=O)O)C[C@@H](OC(=O)/C=C/c2ccc(O)c(O)c2)[C@H]1O | 24.2% | 25.5% | Non-Toxic | Non-Toxic | 0 | 8.33 | 0 | 0 | 6.67 | – |
| O=C(O)CC(O)(CC(=O)O)C(=O)O [CITRIC ACID] | inactive | inactive | Non-Toxic | Non-Toxic | 0 | 10.7 | 10 | 9.33 | 10.7 | – |
| O=C1/C=C/CCc2ccc(O[C@@H]3O[C@H](CO)[C@@H](O)[C@H](O)[C@H]3O)c(c2)-c2cc(ccc2O[C@H]2OC[C@H](O)[C@H](O)[C@H]2O)CC1 (mixture of isomers) | 12.6% | 18.1% | Non-Toxic | Non-Toxic | 0 | 10 | 5 | 4.67 | 10 | – |
| O=C1CCc2ccc(O)c(c2)-c2cc(ccc2O)C[C@@H](O)[C@H](O)[C@H]1O (mixture of isomers) | 32.2% | 24.4% | Non-Toxic | Non-Toxic | 10.7 | 11.7 | 10.7 | 10.7 | 5.67 | zone of inhibition at 10 µg/disc (Escherichia coli [4]): 9.33 mm; zone of inhibition at 10 µg/disc (Bacillus cereus [5]): 5 mm; zone of inhibition at 10 µg/disc (Bacillus cereus [6]): 5 mm; zone of inhibition at 10 µg/disc (Pseudomonas aeruginosa [7]): 4.67 mm; zone of inhibition at 10 µg/disc (Staphylococcus aureus [8]): 0 mm; zone of inhibition at 20 µg/disc (Escherichia coli [9]): 9.67 mm; zone of inhibition at 20 µg/disc (Bacillus cereus [10]): 5 mm; zone of inhibition at 20 µg/disc (Bacillus cereus [11]): 5 mm; zone of inhibition at 20 µg/disc (Pseudomonas aeruginosa [12]): 4.67 mm; zone of inhibition at 20 µg/disc (Staphylococcus aureus [13]): 0 mm; MIC (Bacillus cereus [19]): 4 µg; MIC (Bacillus cereus [20]): 4 µg; MIC (Escherichia coli [21]): 10 µg; MIC (Pseudomonas aeruginosa [22]): 10 µg; MIC (Staphylococcus aureus [23]): 30 µg |
| C[C@@H]1O[C@@H](Oc2c(-c3ccc(O)cc3)oc3cc(O)cc(O)c3c2=O)[C@H](O)[C@H](O)[C@H]1O [AFZELIN] | 5.7% | 20.1% | Non-Toxic | Non-Toxic | 5 | 10 | 0 | 4 | 10.3 | – |
| COC(=O)CC(O)(CC(=O)OC)C(=O)OC | inactive | inactive | Non-Toxic | Non-Toxic | 0 | 11.3 | 0 | 6.67 | 11.3 | – |

Reference: ChEMBL document CHEMBL4190191, “Cyclic Diarylheptanoids from Corylus avellana Green Leafy Covers: Determination of Their Absolute Configurations and Evaluation of Their Antioxidant and Antimicrobial Activities” (J Nat Prod, 2017)
